# High-throughput results: PubChem BioAssay, Broad Institute
# Ecoli rRNA inh – selective bacterial rRNA inhibition in E. coli; E. coli WT GFP vs humanized-ribosome RFP mutants, fluorescence, 24 h; hits give low values; DMSO median 0, no signal -100; GFP signal change (wild-type ribosome), % (concentration not given with the values); 350,000 tested, 1.6% active; AID 720706;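 active = significant combined selectivity score with lowered wild-type GFP, culture density cut under 30%, mutant RFP and density less affected; inactive = any of these conditions unmet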
# RAD52 inh – RAD52 (human) annealing inhibition; P43351; recombinant RAD52 DNA annealing, FRET fluorescence; inhibition, % at 18.7 µM; 360,000 tested, 0.46% active; AID 651710;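 active = every replicate showing at least 50% inhibition; inconclusive = mean inhibition at least 50% but not in every replicate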
# Target sequence (P43351 whole entry, looked up): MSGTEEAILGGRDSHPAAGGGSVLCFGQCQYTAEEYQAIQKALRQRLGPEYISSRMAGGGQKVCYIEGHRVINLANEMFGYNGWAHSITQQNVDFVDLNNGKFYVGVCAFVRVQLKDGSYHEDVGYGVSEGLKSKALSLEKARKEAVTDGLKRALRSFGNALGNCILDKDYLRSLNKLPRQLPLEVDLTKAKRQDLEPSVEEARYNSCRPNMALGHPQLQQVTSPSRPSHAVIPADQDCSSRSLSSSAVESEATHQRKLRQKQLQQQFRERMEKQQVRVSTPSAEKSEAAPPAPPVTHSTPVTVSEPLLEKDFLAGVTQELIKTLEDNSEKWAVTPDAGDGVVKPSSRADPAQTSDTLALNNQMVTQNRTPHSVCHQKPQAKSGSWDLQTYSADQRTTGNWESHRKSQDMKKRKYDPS
# PglD DTNB – inhibitors of Campylobacter jejuni PglD acetyltransferase; 360,000 tested, 0.098% active; AID 602405; purified PglD enzyme, DTNB colorimetric CoA detection; inhibition, % at 12.5 µM; in the data active = inhibition above about 16%, passing the limit was not always enough; inconclusive = no clear call, values can overlap the other calls
# RAD54 inh – blocks human RAD54 Holliday junction branch migration; inhibition, % at 10.4 µM; FAM/BHQ fluorescence; Q92698; AID 602329; 360,000 tested, 0.14% active;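 active = mean normalized replicate activity at least 40 and at least half of replicates scoring 40 or more; inconclusive = only one of the two criteria met; inactive = mean below 40 and under half of replicates reaching 40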;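 also: 0% = median of neutral control wells and 100% = median of positive control wells; inhibitors cause a drop in the FAM fluorescence signal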
# Cneo AK release – Cryptococcus neoformans lysis via adenylate kinase release. C. neoformans lysis, adenylate kinase release luminescence, 4 h; normalised: neutral wells 0, clomiphene wells 100. lysis activity, % at 15 µM. 360,000 tested, 0.2% active. AID 651654;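 active = mean lysis activity across replicates of at least 80%, whatever share of replicates individually reach that level; inactive = mean lysis activity below 80%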
#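 Assay system: Cryptococcus neoformans yeast cells / Dosing: single-point compound dose / Timing: 4 h at 37 °C static, read 1 h later / Measured by: luminescence of released adenylate kinase using an AK detection reagent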
# AID977621 – wild-type E. coli growth inhibition versus H69 humanized strain – H69 mutant RFP, wild-type GFP, cherry-pick, dose response; shares compounds with Ecoli rRNA inh; fluorescence, 24 h; 1,900 tested, under 10 active; activity change, negative = inhibition at 50 µM;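 active = Wild-type ribosome reporter drop at least double the humanized mutant ribosome reporter drop, growth loss under a set limit; inconclusive = no clear call, values can overlap the other calls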;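 also: wild-type GFP and H69 mutant RFP strains grown together 50/50 in each well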
# AID977628 – E. coli growth inhibition, wild-type GFP versus h24 humanized RFP strain, dose response, h24 mutant RFP vs wild-type GFP, cherry-pick; E. coli WT GFP strain growth, fluorescence, 24 h; 1,900 tested, under 10 active; shares compounds with Ecoli rRNA inh; AID 977628; activity change, negative = inhibition at 50 µM;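 active = compound lowering the normal-ribosome reporter at least twice as much as the humanized-ribosome reporter, growth loss under a set limit; inconclusive = no clear call, values can overlap the other calls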;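 also: wild-type GFP and h24 humanized RFP strains co-cultured 1 to 1 per well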
# Starred values were filed as active, the others as inactive; u = inconclusive; x = no result given. Rows were chosen to be rich in hits. Some 1.9% of all compounds tested hit in one or more screens of this group.
SMILES,Ecoli rRNA inh,RAD52 inh,PglD DTNB,RAD54 inh,Cneo AK release,AID977621,AID977628
Cc1nnc(NS(=O)(=O)c2ccc(N=Nc3ccc(N)nc3N)cc2)s1,2,-23,-5,9,1,x,x
CCN(c1ccccc1)S(=O)(=O)c1ccc(OC)c(NC(=O)CNC)c1,6,-10,-5,-4,1,x,x
Cc1noc(C)c1S(=O)(=O)Nc1ccc2c(c1)C(=O)N([C@H](C)CO)C[C@@H](C)[C@H](CN(C)S(=O)(=O)c1cccs1)OCCCC[C@@H](C)O2,2,x,5,-8,-5,x,x
C[C@H](CO)N1C[C@H](C)[C@@H](CN(C)Cc2ccc(C(=O)Nc3ccccc3N)cc2)Oc2c(NS(=O)(=O)c3cn(C)cn3)cccc2C1=O,2,7,x,x,x,x,x
CCOC(=O)CCC(=O)NCc1ccc2[nH]c(C)cc2c1,x,x,1,-5,3,x,x
CC(=O)N(C)C[C@@H]1Oc2ncc(C#Cc3ccccc3F)cc2C(=O)N([C@H](C)CO)C[C@@H]1C,5,7,-2,6,0,x,x
Cn1nc(C(=O)Nc2cccc(S(=O)(=O)N3CCCCC3)c2)c2ccccc2c1=O,-17*,-3,4,-6,x,0.57,-0.87
CC(C)c1ccc(NC(=O)C[C@H]2CC[C@H]3[C@@H](COc4ccc(NC(=O)Nc5ccc(F)c(F)c5)cc4C(=O)N3C)O2)cc1,x,20,1,4,-5,x,x
CC(C)[C@@H]1C/C=C\C[C@@H](c2ccc(F)cc2)NC(=O)[C@H](C)CC(=O)N1,1,x,x,x,x,x,x
COc1ccc([C@H]2C[C@H](O)C[C@@H](CCn3cc(-c4ccccc4)nn3)O2)cc1,-22*,-2,x,x,x,x,-7
CCCN1[C@H](C(=O)N(C)C)[C@@H](CO)[C@@H]2Cn3c(ccc(C4=CCCCC4)c3=O)[C@@H]21,4,-19,x,x,x,x,x
Cn1c(SCC(=O)N2CCOCC2)nnc1-c1ccncc1,3,-14,4,6,4,x,x
COc1cc(C#N)ccc1OCC(=O)Nc1cccc(S(=O)(=O)N2CCCC2)c1,-26*,-38,x,x,x,x,-13
CC(C)(C)c1cc(-c2n[nH]c(=S)n2-c2ccc(Cl)cc2)n[nH]1,-31*,-4,x,x,x,u,x
O=C1N[C@@H](Cc2ccccc2)COCc2cn(nn2)CC[C@@H]1Cc1ccccc1,1,-10,x,x,5,x,x
Cc1cc(SCC(=O)c2cccs2)n2nc(C)c(-c3ccc(Cl)cc3)c2n1,-31*,-13,x,x,x,-1.6,-1.9
CCOc1ccc2oc(C(=O)NC3CCN(Cc4ccccc4)CC3)c(C)c2c1,-23*,-12,3,1,3,-23,x
COc1ccc2nc(NC(=O)c3ccco3)sc2c1,-5,7,6,10,-10,x,x
CC(=O)NCCCC[C@@H]1NC(=O)[C@@H]2C[C@H](C(=O)NCc3ccc(F)cc3)[C@H](c3ccc(O)cc3)N2C1=O,x,-4,1,5,3,x,x
Cc1ccccc1C(=O)Nc1cccc(-c2cn3ccccc3n2)c1,-41,-14,x,x,x,x,x
CC(=O)Nc1nnc(S(N)(=O)=O)s1,x,-5,0,-6,0,x,x
C[C@H]1CC=CC[C@H](c2ccc3c(c2)OCO3)NC(=O)[C@H](Cc2ccccc2)N(C)C(=O)c2ccccc2O1 (mixture of isomers),-4,x,x,x,x,x,x
CCc1nc(N2[C@H](C#N)[C@H](c3ccccc3-c3ccccc3F)[C@@H]2CO)sc1C,0,-11,x,x,x,x,x
CCCCc1n(CC(=O)c2ccc(Cl)cc2)c2ccccc2[n+]1C,-19*,16,2,-16,2,x,-1.4
O=C(O)CNC(=O)C(c1ccccc1)c1ccccc1,-17*,-7,x,x,x,-6.8,-7
SMILES,Ecoli rRNA inh,RAD52 inh,PglD DTNB,RAD54 inh,Cneo AK release,AID977621,AID977628
CN1c2ccc(-c3ccccc3)cc2[C@H]2[C@H](CCN2C(=O)c2ccccn2)[C@@H]1CO,-7,x,x,x,x,x,x
COc1ccc(OC2C(=O)N(Cc3ccc4c(c3)OCO4)C2c2sccc2C)cc1 (stereo not given),-22*,-21,3,11,0,-13,x
C=CCNC(=O)c1ccccc1CCc1ccccc1,-26*,-17,1,0,-3,4.9,-3.4
Fc1cccc(-c2ccc(C3[C@H]4CNC[C@@H]3N4Cc3cccnc3)cc2)c1 (stereo not given in full),6,16,x,x,x,x,x
COc1ccc(CN(C)C[C@@H]2OCc3cnnn3CCCC(=O)N([C@H](C)CO)C[C@@H]2C)cc1,0,-3,-2,10,-2,x,x
CCCc1nc2oc3c(NCCCN(C)C)ncnc3c2c2c1CCCC2,-23*,17,-3,-4,-1,-7.3,x
CC(=O)N(C)C[C@@H]1Oc2ncc(-c3cccc(C#N)c3)cc2C(=O)N([C@H](C)CO)C[C@@H]1C,-2,9,-1,-6,-10,x,x
O=C(O)c1ccc(Cl)c(S(=O)(=O)Nc2ccccc2Cc2ccccc2)c1,-19*,-15,7,4,8,x,u
CCNC(=O)C[C@@H]1CC[C@@H]2[C@H](COc3ccc(NC(=O)c4cscn4)cc3C(=O)N2C)O1,1,5,1,-4,2,x,x
CN1CCN(C(=O)c2cc3sc4ccccc4c3s2)CC1,-24*,2,1,4,-10,x,u
Cc1cc(OCC(=O)N(Cc2ccco2)C2CCS(=O)(=O)C2)ccc1Cl (stereo not given),-19*,-12,5,7,2,u,x
C[C@H](CO)N1C[C@H](C)[C@H](CN(C)C)Oc2ccc(NS(=O)(=O)c3ccc(Cl)cc3)cc2C1=O,8,17,15,-8,1,x,x
COc1ccc(-n2nc3cc(N)c(Br)cc3n2)cc1,-27*,-8,3,-7,-12,-1.5,-11
